{"source": "BindingDB's records for doi:10.1021/jm049389h", "about": "(Johns Hopkins University, 2005)", "biological_target": "Fatty acid synthase (Homo sapiens, UniProt P49327)", "sequence (P49327 whole entry)": "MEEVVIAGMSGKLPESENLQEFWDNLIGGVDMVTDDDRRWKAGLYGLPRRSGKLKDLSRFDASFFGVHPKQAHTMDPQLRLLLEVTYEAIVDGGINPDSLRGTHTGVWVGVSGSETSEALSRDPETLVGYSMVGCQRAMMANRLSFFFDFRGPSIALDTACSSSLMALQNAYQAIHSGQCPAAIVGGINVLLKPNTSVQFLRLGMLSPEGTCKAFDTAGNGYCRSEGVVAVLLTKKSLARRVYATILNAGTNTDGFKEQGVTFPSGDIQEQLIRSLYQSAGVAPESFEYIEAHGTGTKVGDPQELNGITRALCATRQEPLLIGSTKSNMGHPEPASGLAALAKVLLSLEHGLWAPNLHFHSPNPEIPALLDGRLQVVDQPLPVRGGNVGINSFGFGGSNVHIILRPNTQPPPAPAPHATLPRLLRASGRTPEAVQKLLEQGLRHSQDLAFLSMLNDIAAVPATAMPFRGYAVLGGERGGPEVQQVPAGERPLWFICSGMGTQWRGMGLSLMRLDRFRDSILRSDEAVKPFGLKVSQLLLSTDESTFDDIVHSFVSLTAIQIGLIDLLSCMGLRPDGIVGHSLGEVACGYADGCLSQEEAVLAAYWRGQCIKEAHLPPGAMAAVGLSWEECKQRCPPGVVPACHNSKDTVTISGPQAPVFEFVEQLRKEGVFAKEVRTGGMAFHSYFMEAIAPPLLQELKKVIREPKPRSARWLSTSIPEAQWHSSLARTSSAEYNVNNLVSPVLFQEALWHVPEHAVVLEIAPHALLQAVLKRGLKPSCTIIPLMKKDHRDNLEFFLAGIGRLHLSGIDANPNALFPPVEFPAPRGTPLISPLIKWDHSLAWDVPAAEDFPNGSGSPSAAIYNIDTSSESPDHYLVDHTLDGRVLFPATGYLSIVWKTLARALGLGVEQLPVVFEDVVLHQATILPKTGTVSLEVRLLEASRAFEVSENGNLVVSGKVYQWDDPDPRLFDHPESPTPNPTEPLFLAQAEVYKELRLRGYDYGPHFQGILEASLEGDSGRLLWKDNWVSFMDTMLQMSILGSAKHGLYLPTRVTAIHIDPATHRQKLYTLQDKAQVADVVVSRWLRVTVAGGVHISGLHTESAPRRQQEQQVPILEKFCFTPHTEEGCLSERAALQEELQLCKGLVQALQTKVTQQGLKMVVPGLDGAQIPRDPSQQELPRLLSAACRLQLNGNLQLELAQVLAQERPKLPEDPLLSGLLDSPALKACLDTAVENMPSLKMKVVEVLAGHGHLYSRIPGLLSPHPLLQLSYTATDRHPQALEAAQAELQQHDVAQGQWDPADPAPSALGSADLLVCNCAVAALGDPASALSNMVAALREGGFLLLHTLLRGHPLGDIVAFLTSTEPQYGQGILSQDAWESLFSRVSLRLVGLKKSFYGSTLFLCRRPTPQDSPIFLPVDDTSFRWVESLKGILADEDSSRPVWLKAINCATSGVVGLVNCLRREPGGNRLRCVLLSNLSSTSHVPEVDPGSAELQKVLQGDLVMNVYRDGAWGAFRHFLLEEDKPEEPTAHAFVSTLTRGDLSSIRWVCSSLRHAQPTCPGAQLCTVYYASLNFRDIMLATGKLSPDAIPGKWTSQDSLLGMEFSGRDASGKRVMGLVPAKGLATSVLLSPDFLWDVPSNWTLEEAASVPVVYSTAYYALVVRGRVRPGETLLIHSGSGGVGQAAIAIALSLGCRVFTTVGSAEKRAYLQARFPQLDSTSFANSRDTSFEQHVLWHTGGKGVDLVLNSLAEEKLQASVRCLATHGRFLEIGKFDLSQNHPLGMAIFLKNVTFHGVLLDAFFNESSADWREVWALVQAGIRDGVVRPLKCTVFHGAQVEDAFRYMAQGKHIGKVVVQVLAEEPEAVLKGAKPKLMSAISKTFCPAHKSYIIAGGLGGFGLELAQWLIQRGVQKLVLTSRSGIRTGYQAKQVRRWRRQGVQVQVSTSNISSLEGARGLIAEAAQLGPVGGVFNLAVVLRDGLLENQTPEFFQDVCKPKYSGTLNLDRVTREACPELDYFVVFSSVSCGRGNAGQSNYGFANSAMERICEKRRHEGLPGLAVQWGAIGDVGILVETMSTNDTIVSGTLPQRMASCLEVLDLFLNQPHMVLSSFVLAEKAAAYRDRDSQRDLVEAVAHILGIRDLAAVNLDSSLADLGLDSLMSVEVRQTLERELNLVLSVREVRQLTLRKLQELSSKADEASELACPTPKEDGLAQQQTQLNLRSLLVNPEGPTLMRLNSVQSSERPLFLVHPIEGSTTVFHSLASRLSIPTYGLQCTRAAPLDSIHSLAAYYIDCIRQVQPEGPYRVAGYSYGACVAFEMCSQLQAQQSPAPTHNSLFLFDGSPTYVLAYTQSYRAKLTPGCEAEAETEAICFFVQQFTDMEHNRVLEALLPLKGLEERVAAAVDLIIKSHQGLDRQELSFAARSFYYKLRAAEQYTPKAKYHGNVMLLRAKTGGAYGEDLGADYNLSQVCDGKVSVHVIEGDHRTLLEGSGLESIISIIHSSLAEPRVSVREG", "assay": "Inhibitory concentration against purified human fatty acid synthase activity in ZR-75-1 breast cancer cells", "summary_of_the_method": "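FAS purified from ZR-75-1 human breast cancer cells (2 µg per well). Overall reaction read at 37 °C as malonyl-CoA-dependent NADPH oxidation at 340 nm, every 10 s for 5 min. Average of duplicate runs; neg means IC50 > 50 µg/mL.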", "data": [{"smiles": "C=C/C(C)=C/[C@@]1(C)SC(=O)C(C)C1=O", "note": "(stereo partly drawn) [(R)-(+)-Thiolactomycin]", "values": [{"measurement": "IC50", "result": 99.8, "unit": "µM"}]}]}
